The structures appear in SMILES notation.

The series in a line: Toxicity liver stage against HepG2, at 10uM. It is filed as cell-based. On the set-up: test concentration 10 uM, cell line HepG2-A16-CD81EGFP. As to conditions: human, HepG2-A16-CD81EGFP cells; read-out: INHIBITION
The method, boiled down: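 Uninfected HepG2-A16-CD81EGFP cells, 3 × 10^3 per well, 1536-well, plated on prespotted compound at 10 μM final, parasite-free screening media added to match infected plates; puromycin 10 μM positive, DMSO 0.5% negative; run in parallel with 48 h PbLuc assay at 37 °C, 5% CO2; viability by CellTiter-Glo luminescence, normalized to controls.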
With `CC(C)c1cc2c(s1)NC(c1ccccn1)NC2=O` (configuration not stated), the cytotoxicity at 10 µM was -0.378%. As to `c1cnc(-c2noc(C3CN(Cc4ccc5c(c4)CCO5)C3)n2)cn1`, the cytotoxicity at 10 µM turned out to be 1.35%. As to `NC(=O)c1csc(C(=O)N2CCCC(n3cccn3)C2)c1` (configuration not stated), the cytotoxicity at 10 µM was -2.77%. With `Cc1c(C(=O)O)nnn1Cc1cccc(C(F)(F)F)c1` the figure was -2.93%; with `CCc1cccc(OCC(=O)N2CCCC(n3cncn3)C2)c1` (configuration not stated), -7.62%; with `CCN(Cc1ccccc1)S(=O)(=O)C1CCS(=O)(=O)CC1`, 5.44%. The figure for `CCN(Cc1ccncc1)C(=O)C1COc2c(cccc2OC)C1` (configuration not stated) is 3.4%; for `CC(CCSc1ccccc1)N1CCCN(C(N)=O)CC1` (configuration not stated) it is -10.7%; for `O=c1cc(-c2cccnc2)nc(-c2ccc(CN3CC[C@@H](O)C3)cc2)[nH]1` it is 2.89%.

For the molecule `O=C(NC1CCCCC1)c1ccc(Oc2ccc3nncn3n2)cc1`, the cytotoxicity at 10 µM worked out at 2.17%.

As for `Cc1ccc(C2CN(CCCS(=O)(=O)C(C)C)CCO2)c(C)c1` (configuration not stated), the cytotoxicity at 10 µM is -2.36%. With `OC1(CN2CCCCC2)CCN(Cc2c[nH]c(CC3CCCC3)n2)C1` (configuration not stated) the figure was -13%; with `O=C1CCC(C(=O)Nc2cnn(-c3ccccc3Br)c2)N1` (configuration not stated), 3.56%. The figure for `O=C1NC2(CCN(c3ncccn3)CC2)CC1c1cccnc1` (configuration not stated) is -71.4%; for `CCn1ncc2c1CN(C(=O)Cc1cccs1)CC2COC` (configuration not stated) it is 4.7%. As for `CN(C)C[C@H]1C[C@@H]2CN(C(=O)c3ccno3)C[C@@H]2O1`, the cytotoxicity at 10 µM is -6.32%. With `CC(C)c1n[nH]c(C(=O)Nc2ccccn2)c1Br` the figure was -31.7%; with `COC(=O)c1cc2c(=O)n(C3CCCC3)ccc2nc1C`, -43.9%; with `CN(Cc1ccncc1)C1CC2(CCN(c3ncc(F)cn3)CC2)C1`, 52.4%.

Turning to `CS(=O)(=O)NCC1CCN(C(=O)Oc2ccccc2)CC1`, the cytotoxicity at 10 µM was -151%. The figure for `CCN(Cc1cnn(C)c1)C[C@H]1CC[C@@H](Cc2ccc(CO)cc2)O1` is 5.95%; for `O=C(NCc1ccco1)[C@@]12CCO[C@@H]1CCN(Cc1ccccn1)C2` it is 0.109%; for `CCCS(=O)(=O)NC(C)C(=O)NCc1ccc(N2CCCC2)nc1` (configuration not stated) it is -11.8%. With `CS(=O)(=O)N1CCC2(CC1)CC(NCc1ccccn1)c1ccccc12` (configuration not stated) the figure was -109%; with `O=C1O[C@@H]2CN(Cc3ccccc3F)C[C@@H]2N1CCCN1CCOCC1`, -4.73%; with `Cc1ccc(S(=O)(=O)n2ccc(C(=O)NCC(F)(F)F)c2)cc1`, -4.78%. The figure for `CCCc1cnc(C)nc1N1CCC(Cn2cc(CN(C)C)nn2)CC1` is -4.4%; for `CCN(C)C[C@@H]1CN(Cc2cccc(O)c2)C[C@@H]1CO` it is -1.13%. As for `Cc1cc(CN2CCN(C(=O)c3sccc3C(C)C)CC2)no1`, the cytotoxicity at 10 µM was -0.962%.

For `NC(=O)c1ccc(NC(=O)c2ccncc2Cl)cn1`, the cytotoxicity at 10 µM came to 8.29%. With `Cc1cc(N(C)C)nc(C2(C)CCCN2C(=O)c2cnccn2)n1` (configuration not stated) the figure was -1.19%; with `OC1CCN(c2cncc(CCC3CCCN3)n2)CC1` (configuration not stated), -0.24%; with `Cc1nc[nH]c1CN(C)CC1CCCN(CCc2ccc(Cl)cc2)C1` (configuration not stated), -15.5%. With `c1cnc(CC2COCCN(C3CCCCC3)C2)cn1` (configuration not stated) the figure was 0.514%; with `CCC1CCN(CCn2cnc3c(C)csc3c2=O)CC1`, -6.94%.

In the case of `Cn1ncnc1NCc1ccc(Br)cc1`, the cytotoxicity at 10 µM was -11.9%. With `O=C(Cn1cccn1)N1CCc2[nH]nc(-c3ccc4c(c3)OCO4)c2C1` the figure was -153%; with `NS(=O)(=O)CCNC(=O)c1cc(Br)c2c(c1)OCCO2`, 1.06%; with `O=C1NCc2ccccc2CC12CCN(Cc1ccccc1Cl)CC2`, 5.86%. The figure for `CCc1ncc2c(n1)CN(C(=O)CC(C)NC(C)=O)C2` (configuration not stated) is 3.6%; for `CC(=O)N1CCN(Cc2ccc(C)o2)CC2(CC(=O)N(C)C2)C1` (configuration not stated) it is -2.01%.

`Cc1ccc(NC(C)C(=O)NCc2cccs2)cc1C` (configuration not stated): the cytotoxicity at 10 µM was -16.4%. The figure for `CC(C)Nc1nc(N2CCCC2)nc2c1CN(C(C)C)CC2` is 2.06%; for `CCOc1ccc(C(=O)n2cccn2)cc1` it is 0.45%; for `Cc1ncc(Cl)c(C(=O)N2CCCC(n3nc(C)nc3C)C2)n1` (configuration not stated) it is -0.426%.

As to `Cc1noc(C2CCCN(C(=O)c3ccc(Br)cc3F)C2)n1` (configuration not stated), the cytotoxicity at 10 µM was -8.06%. Take `CCc1noc(CNCC2CCCN2c2cccnn2)n1` (configuration not stated): the cytotoxicity at 10 µM was found to be 2.11%. Regarding `CC(C)NC(=O)N1CCN(CCn2cccn2)c2ncccc2C1`, the cytotoxicity at 10 µM was -100%. The figure for `Cc1nc(C)n(CC2CN(CCc3cccs3)CCO2)n1` (configuration not stated) is 7.12%; for `CS(=O)(=O)Cc1cc(F)ccc1NCc1nnsc1Cl` it is -12.2%; for `CO[C@H]1CCN(c2nnc(C)s2)C[C@@H]1Cc1cccc(C)c1` it is 16.6%. The figure for `O=S(=O)(NCC1OCCc2cn(CC3CCOCC3)nc21)C1CC1` (configuration not stated) is 11.2%.

For `Clc1ccccc1OCCc1cc(C2CCNC2)n[nH]1` (configuration not stated), the cytotoxicity at 10 µM is -32.9%. With `Cn1cc(Br)c(=O)c(NS(=O)(=O)c2ccccc2F)c1` the figure was -2.62%; with `COCCCNC(=O)Cn1c(-c2cccc(Cl)c2)nc(C)cc1=O`, -8.41%; with `COc1ccccc1CN1CC(O)CN(S(=O)(=O)C(C)C)CC1=O` (configuration not stated), -12.4%. `CNC(=O)Cn1c(-c2ccco2)nn(-c2ccccc2OC)c1=O`: the cytotoxicity at 10 µM is 2.51%. The figure for `CN(Cc1cccc(C#N)c1)Cn1nc(C(C)(C)C)ccc1=O` is -1.64%; for `FC(F)Oc1ccccc1CN1CCCC(c2nccn2CC2CC2)C1` (configuration not stated) it is 6.64%.

On to `Cc1noc(C)c1CN1C(=O)[C@@H]2CC[C@H]1CN(Cc1cscn1)C2`, for which the cytotoxicity at 10 µM turned out to be 0.854%. With `Cc1cnc2c(c1NCc1cccs1)c(=O)n(C)c(=O)n2C` the figure was 0.319%. The figure for `CN(Cc1ccsc1)C(=O)Nc1cccnc1N1CCCC1` is -4.37%; for `O=S1(=O)COCCN1Cc1cccc(Cl)c1` it is -11.4%; for `CN1C[C@H]2CN(Cc3cccc(OC(F)(F)F)c3)CCN2C1=O` it is 4.85%. As for `CS(=O)(=O)NC1CCCN(C(=O)NCc2cccnc2)C1` (configuration not stated), the cytotoxicity at 10 µM is 1.59%.

As to `Cc1ccc2nc(C(=O)N3CCNC(=O)C3c3cccc(F)c3)cn2c1` (configuration not stated), the cytotoxicity at 10 µM was -5.66%. For the molecule `Cc1nccnc1N1Cc2cnn(Cc3ccc(F)cc3)c2C1`, the cytotoxicity at 10 µM came to 2.45%.

`O=C(NCC1CCN(Cc2cc3ccccc3[nH]2)C1)C1CCCCC1` (configuration not stated): the cytotoxicity at 10 µM came to 9.81%.

For `O=C(CN1CCN(c2ccnc3c(F)ccc(F)c23)CC1)NC1CC1`, the cytotoxicity at 10 µM was -1.12%.

For the molecule `CCN(Cc1ccc2c(c1)OCO2)S(=O)(=O)N(C)C(C)C`, the cytotoxicity at 10 µM is 8.55%.

Take `CCc1nc(CN2CCCN(Cc3nnc(C4CC4)o3)CC2)no1`: the cytotoxicity at 10 µM was -9.26%. Take `CC(C)CC(=O)N1CCCCC(NC(=O)CCc2cccnc2)C1` (configuration not stated): the cytotoxicity at 10 µM is -1.62%. With `Cc1noc(C(C)C)c1C(=O)N1CCCN(Cc2cscn2)CC1`, the cytotoxicity at 10 µM was -3.56%. The figure for `CC(C)c1ccc(C(O)Cn2c(=O)c(C#N)cn(C3CC3)c2=O)cc1` (configuration not stated) is -11.5%; for `COc1cc(NCc2ncc[nH]2)ccc1Br` it is 11.2%. With `c1cncc(C[C@@H]2CC[C@H](CN3CCCOCC3)O2)c1` the figure was 2.13%. In the case of `Cc1ccc(N2CCCC(NCc3cnc(C)s3)C2)nn1` (configuration not stated), the cytotoxicity at 10 µM was -0.755%.

Turning to `CCS(=O)(=O)N1C[C@H]2CC[C@@]3(N=C(C)N(CC(C)C)C3=O)[C@H]2C1`, the cytotoxicity at 10 µM is -85%. With `COc1cccc2ccn(CC(=O)NCC(C)C)c12` the figure was -36.5%; with `CCCc1ccc(S(=O)(=O)NCCNC(=O)c2ccoc2)cc1`, 7.36%; with `O=C(CCn1cncn1)N1CCC2(CC1)[C@H](O)C[C@@H]2OCCO`, -0.387%. The figure for `c1csc(CN2C[C@@H]3COC[C@]3(COCc3ccncc3)C2)c1` is 18%; for `Cn1cc(CN2CCCC3(CCN(c4cccnc4)C3=O)C2)cn1` (configuration not stated) it is -74.9%; for `CCC(CO)NCc1ccc(-c2ccc(Cl)cc2)o1` (configuration not stated) it is 5.24%. In the case of `COCc1cn(C2CCN(C(=O)c3ccc(F)c(C)c3)CC2)nn1`, the cytotoxicity at 10 µM was -0.723%. With `CCn1nc(C)c(C(C)Nc2cc(C3CCNCC3)nc(C)n2)c1C` (configuration not stated) the figure was 2.38%. As for `C=c1ncsc1=C1NC(c2cccc(CN3CCOCC3)c2)=NO1`, the cytotoxicity at 10 µM was -11.3%.

With `O=C(O)c1cnc(N2CCCC2)nc1COc1ccccc1`, the cytotoxicity at 10 µM is 0.924%. As to `Cc1ccccc1C1CCCN1C(=O)CN1CC2(CCNCC2)OC1=O` (configuration not stated), the cytotoxicity at 10 µM is -11.1%. With `CCN(CC)CC[C@H]1CN(C(=O)c2ccc(F)cc2)CC[C@H]1CC(=O)O` the figure was 3.1%; with `Cc1noc(C)c1C(=O)N1CCC2(CCc3ccccc3C(=O)N2)C1` (configuration not stated), 1.75%. Regarding `CCc1nccn1-c1cccc(C2CCCN(C3CCCCC3)C2)n1` (configuration not stated), the cytotoxicity at 10 µM was -5.08%. As to `COCCCN(Cc1ccc(F)cc1Cl)C1CCS(=O)(=O)C1` (configuration not stated), the cytotoxicity at 10 µM was 13.7%. With `CC(C)c1cc(C(=O)N2CCc3nc(C4CCCN4)ncc3C2)cs1` (configuration not stated) the figure was -16.5%; with `COCCn1c(=O)n(Cc2ccccc2C)c2cc(C(=O)O)ccc21`, -1.79%.

With `CCN1CC(C(=O)N2CCC(Oc3ccccc3Cl)CC2)CC1=O` (configuration not stated), the cytotoxicity at 10 µM is -22.4%.

In the case of `CN(C(=O)CCN1CCCC1=O)c1cc(C#N)c2ccccc2n1`, the cytotoxicity at 10 µM was determined as 3.33%.
